Screening data: PubChem, several laboratories
Rtt109 Vps75 = inhibitors of C. albicans Rtt109/Vps75 HAT, primary screen, biochemical, ThioGlo CoA-SH fluorescence, plate reader. AID 540336, 2011. inhibition, % at 34.9 µM. purified Rtt109/Vps75, 4 h. 0.16% of 330,000 active. Histone acetyltransferase RTT109 (Candida albicans (strain SC5314 / ATCC MYA-2876)), …;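 active means inhibition of at least 50% in every replicate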
Target sequence (Q5AAJ8 whole entry, looked up): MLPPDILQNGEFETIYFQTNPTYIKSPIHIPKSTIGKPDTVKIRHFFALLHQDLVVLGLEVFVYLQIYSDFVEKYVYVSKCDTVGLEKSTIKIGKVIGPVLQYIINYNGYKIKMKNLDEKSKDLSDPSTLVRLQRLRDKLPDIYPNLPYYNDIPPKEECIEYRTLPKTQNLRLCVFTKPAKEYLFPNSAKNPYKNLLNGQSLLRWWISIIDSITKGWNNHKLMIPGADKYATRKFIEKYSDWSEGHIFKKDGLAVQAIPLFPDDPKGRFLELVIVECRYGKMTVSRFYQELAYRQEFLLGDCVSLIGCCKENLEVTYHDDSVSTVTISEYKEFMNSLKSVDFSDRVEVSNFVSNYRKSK
HNF4A DNA FP = change in binding of human HNF4A to DNA, primary screen, biochemical, fluorescence polarization, FITC-DNA; 1 h; activity change, % at 10 µM; 0.3% of 360,000 active; AID 1224865, 2016; in the data active means activity change above about 30%, passing the limit was not always enough
TPT1 inhibitor = Candida albicans TPT1 enzyme inhibitors, primary screen, biochemical, fluorescence polarization. recombinant caTPT1, FP RNA substrate dephosphorylation. inhibition, % at 5 µM. 0.81% of 300,000 active. AID 1962, 2009;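 active means inhibition above the mean of all tested compounds plus 3 SD, set per screening campaign, cut at about 24% in these data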
CSN inh = inhibitors of CSN-mediated cullin deneddylation, primary screen, biochemical, fluorescence polarization, uHTS; Purified CSN, SCF-Nedd8-OG deneddylation; inhibition, % at 12.5 µM; 0.38% of 360,000 active;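 active means pattern-corrected inhibition above about 35%, with an unprinted fluorescence ratio check between 0.5 and 1.5, limit read from the data, passing the limit was not always enough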
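Test system: Human Csn5 produced in HEK293T cells | Compound: 12.5 µM single point | Times: 90 min, room temperature | Signal: Fluorescence polarization readout | Read-out basis: % inhibition of substrate cleavage by Csn5 | Controls: no-enzyme wells high, enzyme-with-substrate wells low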
A number is an active result; 0 = inactive; - = no result shown. This is a sample that favours compounds with a hit; in the whole collection about 1.2% have one here.

SMILES	Rtt109 Vps75	HNF4A DNA FP	TPT1 inhibitor	CSN inh
CCCCn1c(N)c(N(Cc2ccccc2OC)C(=O)c2sccc2C)c(=O)[nH]c1=O	50	0	0	0
CCn1c(/C=C/Nc2ccccc2)[n+](CC)c2ccc(Cl)cc21	0	0	0	0
COc1cc(/C=C2\SC(=S)N(c3cccnc3)C2=O)ccc1O	0	0	0	0
CN(C)C(CNC(=O)c1ccc(-c2ccccc2)cc1)c1ccccc1 (centres undefined)	0	0	0	0
CS(=O)(=O)c1ccc(Cl)c(NC(=O)c2cc(S(=O)(=O)N3CCOCC3)ccc2N2CCCC2)c1	0	0	0	0
CN(C)C(CNC(=O)c1ccc(C(=O)c2ccccc2)cc1)c1ccccc1 (centres undefined)	54	0	0	0
COc1ccc(Nc2nc(Cl)c(C=O)s2)cc1	0	87.9	0	40.7
CCOC(=O)c1ccc(-c2ccc3c(=O)c4ccccc4n(C)c3c2)cc1F	0	0	0	0
O=C(NC1CCCCC1)Oc1cc2oc(=O)sc2cc1Br	59	0	0	0
O=C1c2cccnc2-c2ncccc21	0	0	0	0
O=C(CN1C(=O)NC2(CCCCC2)C1=O)N1CCN(S(=O)(=O)c2ccc(F)c(F)c2F)CC1	0	0	-	0
OCCNc1nc2ccccc2n1CC(O)c1ccccc1 (centres undefined)	0	120	0	0
Cc1ccc(N2C(S)=C(C#N)C(=O)NC23CCCCC3)cc1	0	0	0	0
CCOC(=O)C1CCCN(C/C=C/c2ccccc2)C1 (centres undefined)	0	0	-	0
Cc1ccc(CN2C(=O)C(CC(C)C)Nc3ncnc(N4CCCCC4)c32)cc1 (centres undefined)	-	0	-	77.8
CCOc1ccc(NC(=O)C(c2ccccn2)N(C(=O)CCl)c2ccc(F)cc2)cc1 (centres undefined)	0	0	0	0
CSC1=N/C(=C\c2ccc(Br)o2)C(=O)S1	0	0	0	43
CCN(CC)c1ccc(N)cc1	0	47	-	0
O=C(COC(=O)c1cc(S(=O)(=O)N2CCCCC2)ccc1N1CCOCC1)c1ccccc1	0	0	0	0
CCN(CC)c1ccc(NC(=O)CSc2nc3nc(C)cc(C)c3c(=O)[nH]2)cc1	0	0	0	0
N#CCSc1nc2c(sc(=S)n2Cc2ccco2)c(=O)n1-c1ccc(F)cc1	0	57.6	0	0
Cc1cccn2c(=O)c3cc(C(=O)NC(C)C)c(=N)n(Cc4ccncc4)c3nc12	0	52	0	0
NC(=O)c1ccsc1NC(=O)c1ccc(S(=O)(=O)N2CCCc3ccccc32)cc1	0	0	0	0
Cc1cccc(Oc2cc([N+](=O)[O-])cc3c2C(=O)Nc2ccccc2O3)c1	0	0	0	39
O=C(CSC1=NS(=O)(=O)c2ccccc2N1)NCc1ccc(F)cc1	0	0	0	0
SMILES	Rtt109 Vps75	HNF4A DNA FP	TPT1 inhibitor	CSN inh
Cc1nn(-c2ccccc2)c(Cl)c1/C=N/Nc1nc2ccccc2[nH]1	0	67.9	0	0
CC(=O)c1cccc(NC(=O)C(C)OC(=O)c2cccc(-n3cnnn3)c2)c1 (centres undefined)	0	0	0	0
N#CCc1nc2n(n1)Cc1ccccc1-2	72.7	0	0	0
CC(C)(CC1(C)NC(=O)NC1=O)OCc1ccccc1 (centres undefined)	0	0	-	0
CNC(=O)c1c(NC(=O)CCS(=O)(=O)c2ccc(C)cc2)sc2c1CCN(C(=O)OC)C2	0	0	0	0
Cc1cc(=O)[nH]c(N/N=C/c2c(C)nn(-c3ccccc3)c2Cl)n1	0	0	0	0
CC(=O)Nc1ccc(C(=O)N2CC(=O)NC(=O)C2)cc1	63.2	0	0	0
COc1ccc(-n2c(=O)c(CCC(=O)N3CCN(c4cccc(OC)c4)CC3)nc3ccccc32)cc1	-	0	-	0
O=[N+]([O-])c1ccc(N=Cc2sc3ccccc3c2O)cc1	0	0	51.1	0
Cc1cc(C)nc(N2CCN(C(=O)CCC(=O)Nc3nnc(C(C)C)s3)CC2)n1	0	0	0	0
O=C(Nc1nnc([C@H]2C[C@H](O)[C@@H](CO)O2)s1)c1cccc(Oc2ccccc2)c1	-	0	-	0
